# Biological target: T1, Protein cereblon/Androgen receptor (Homo sapiens, UniProt P10275+Q96SW2)
# Experiment: Protac activity at CRBN/AR in human VCaP cells assessed as induction of AR degradation at 0.001 uM measured after 24 hrs by western blot analysis relative to control
# Assay type: cell-based
# Conditions: not given
# T1 sequence (P10275 whole entry, looked up): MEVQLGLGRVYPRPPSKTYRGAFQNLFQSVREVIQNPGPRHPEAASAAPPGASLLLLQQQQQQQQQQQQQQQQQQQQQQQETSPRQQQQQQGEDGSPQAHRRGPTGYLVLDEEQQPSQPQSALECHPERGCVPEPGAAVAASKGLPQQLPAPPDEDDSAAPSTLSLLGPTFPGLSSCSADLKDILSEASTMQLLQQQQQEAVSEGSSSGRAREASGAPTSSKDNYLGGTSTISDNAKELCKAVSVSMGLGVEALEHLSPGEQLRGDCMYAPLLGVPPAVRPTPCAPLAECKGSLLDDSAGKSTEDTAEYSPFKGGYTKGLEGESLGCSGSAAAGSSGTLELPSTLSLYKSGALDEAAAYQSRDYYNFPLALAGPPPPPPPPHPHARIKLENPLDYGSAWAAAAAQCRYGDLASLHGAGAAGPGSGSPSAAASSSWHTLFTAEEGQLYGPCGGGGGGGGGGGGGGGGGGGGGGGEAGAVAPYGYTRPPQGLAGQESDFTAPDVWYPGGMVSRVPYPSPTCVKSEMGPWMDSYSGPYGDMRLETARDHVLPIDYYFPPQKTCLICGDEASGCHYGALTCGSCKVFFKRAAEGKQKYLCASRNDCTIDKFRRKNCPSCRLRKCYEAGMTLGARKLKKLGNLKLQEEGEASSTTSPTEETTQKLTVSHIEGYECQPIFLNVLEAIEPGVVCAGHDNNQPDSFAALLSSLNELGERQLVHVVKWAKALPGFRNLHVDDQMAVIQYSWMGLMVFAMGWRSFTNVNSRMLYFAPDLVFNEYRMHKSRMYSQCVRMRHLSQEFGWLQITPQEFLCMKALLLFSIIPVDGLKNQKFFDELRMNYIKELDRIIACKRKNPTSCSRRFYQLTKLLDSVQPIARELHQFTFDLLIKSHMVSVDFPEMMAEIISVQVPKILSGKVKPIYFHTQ
# T1 sequence (Q96SW2 whole entry, looked up): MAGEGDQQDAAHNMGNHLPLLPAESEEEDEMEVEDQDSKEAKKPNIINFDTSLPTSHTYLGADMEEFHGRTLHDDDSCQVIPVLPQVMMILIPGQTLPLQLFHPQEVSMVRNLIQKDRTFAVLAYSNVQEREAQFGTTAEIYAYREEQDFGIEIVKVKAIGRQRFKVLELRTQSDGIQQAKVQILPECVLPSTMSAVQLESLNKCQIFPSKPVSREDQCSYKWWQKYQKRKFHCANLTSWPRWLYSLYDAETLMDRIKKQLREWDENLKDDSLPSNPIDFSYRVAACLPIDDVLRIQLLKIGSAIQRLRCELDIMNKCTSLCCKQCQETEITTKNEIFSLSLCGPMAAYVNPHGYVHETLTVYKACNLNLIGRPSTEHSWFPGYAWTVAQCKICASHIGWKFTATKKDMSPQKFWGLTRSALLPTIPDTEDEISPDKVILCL
row,SMILES,Activity [%]
1,N#Cc1ccc(O[C@H]2C[C@H](NC(=O)c3ccc(N4CCN(CC5CCN(c6ccc7c(c6)C(=O)N(C6CCC(=O)NC6=O)C7=O)CC5)CC4)cc3)C2)cc1Cl (some centres not stated),< 5
2,CC1(C)[C@H](NC(=O)c2ccc(N3CCC4(CCC(Nc5ccc6c(c5)C(=O)N(C5CCC(=O)NC5=O)C6=O)CC4)CC3)cc2)C(C)(C)[C@H]1Oc1ccc(C#N)c(Cl)c1 (some centres not stated),13
3,CC1(C)[C@H](NC(=O)c2ccc(N3CCN(CCNc4cccc5c4C(=O)N(C4CCC(=O)NC4=O)C5=O)CC3)cc2)C(C)(C)[C@H]1Oc1ccc(C#N)c(Cl)c1 (some centres not stated),< 5

# Next, values leading:
row,Activity [%],SMILES
1,65,CC1(C)[C@H](NC(=O)c2ccc(C(=O)N3CCN(CC4CN(c5ccc6c(c5)C(=O)N(C5CCC(=O)NC5=O)C6=O)C4)CC3)cc2)C(C)(C)[C@H]1Oc1ccc(C#N)c(Cl)c1 (some centres not stated)
2,< 5,CC1(C)[C@H](NC(=O)c2ccc(N3CCN(CC4CCN(c5ccc6c(c5)C(=O)N(C5CCC(=O)NC5=O)C6=O)CC4)CC3)cc2)C(C)(C)[C@H]1Oc1ccc(C#N)c(F)c1 (some centres not stated)
3,16,CC1(C)[C@H](NC(=O)c2ccc(N3CCN(CC4CC5(CCN(c6ccc7c(c6)C(=O)N(C6CCC(=O)NC6=O)C7=O)C5)C4)CC3)cc2)C(C)(C)[C@H]1Oc1ccc(C#N)c(Cl)c1 (some centres not stated)
4,15,CC1(C)[C@H](NC(=O)c2ccc(N3CCN(C4CCC5(CC4)CN(c4ccc6c(c4)C(=O)N(C4CCC(=O)NC4=O)C6=O)C5)CC3)cc2)C(C)(C)[C@H]1Oc1ccc(C#N)c(Cl)c1 (some centres not stated)
5,0,CC1(C)[C@H](NC(=O)c2ccc(N3CCC4(CC3)CC(Nc3ccc5c(c3)C(=O)N(C3CCC(=O)NC3=O)C5=O)C4)cc2)C(C)(C)[C@H]1Oc1ccc(C#N)c(Cl)c1 (some centres not stated)

# Biological target: T1, Protein cereblon/Androgen receptor
# Experiment: Protac activity at CRBN/AR in human VCaP cells assessed as induction of AR degradation at 0.1 uM measured after 24 hrs by western blot analysis relative to control
# Assay type: cell-based
# Conditions: not given
row,SMILES,Activity [%]
1,N#Cc1ccc(O[C@H]2C[C@H](NC(=O)c3ccc(N4CCN(CC5CCN(c6ccc7c(c6)C(=O)N(C6CCC(=O)NC6=O)C7=O)CC5)CC4)cc3)C2)cc1Cl (some centres not stated),25
2,CC1(C)[C@H](NC(=O)c2ccc(N3CCC4(CCC(Nc5ccc6c(c5)C(=O)N(C5CCC(=O)NC5=O)C6=O)CC4)CC3)cc2)C(C)(C)[C@H]1Oc1ccc(C#N)c(Cl)c1 (some centres not stated),38
3,CC1(C)[C@H](NC(=O)c2ccc(N3CCN(CCNc4cccc5c4C(=O)N(C4CCC(=O)NC4=O)C5=O)CC3)cc2)C(C)(C)[C@H]1Oc1ccc(C#N)c(Cl)c1 (some centres not stated),41

# Next, values leading:
row,Activity [%],SMILES
1,96,CC1(C)[C@H](NC(=O)c2ccc(C(=O)N3CCN(CC4CN(c5ccc6c(c5)C(=O)N(C5CCC(=O)NC5=O)C6=O)C4)CC3)cc2)C(C)(C)[C@H]1Oc1ccc(C#N)c(Cl)c1 (some centres not stated)
2,75,CC1(C)[C@H](NC(=O)c2ccc(N3CCN(CC4CCN(c5ccc6c(c5)C(=O)N(C5CCC(=O)NC5=O)C6=O)CC4)CC3)cc2)C(C)(C)[C@H]1Oc1ccc(C#N)c(F)c1 (some centres not stated)
3,71,CC1(C)[C@H](NC(=O)c2ccc(N3CCN(CC4CC5(CCN(c6ccc7c(c6)C(=O)N(C6CCC(=O)NC6=O)C7=O)C5)C4)CC3)cc2)C(C)(C)[C@H]1Oc1ccc(C#N)c(Cl)c1 (some centres not stated)
4,73,CC1(C)[C@H](NC(=O)c2ccc(N3CCN(C4CCC5(CC4)CN(c4ccc6c(c4)C(=O)N(C4CCC(=O)NC4=O)C6=O)C5)CC3)cc2)C(C)(C)[C@H]1Oc1ccc(C#N)c(Cl)c1 (some centres not stated)
5,82,CC1(C)[C@H](NC(=O)c2ccc(N3CCC4(CC3)CC(Nc3ccc5c(c3)C(=O)N(C3CCC(=O)NC3=O)C5=O)C4)cc2)C(C)(C)[C@H]1Oc1ccc(C#N)c(Cl)c1 (some centres not stated)

# Biological target: T1, Protein cereblon/Androgen receptor
# Experiment: Protac activity at CRBN/AR in human VCaP cells assessed as induction of AR degradation at 0.01 uM measured after 24 hrs by western blot analysis relative to control
# Assay type: cell-based
# Conditions: not given
# Method in brief: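 VCaP cells treated 24 h at 1, 10, 100 and 1000 nM; lysed in RIPA with protease/phosphatase inhibitors, run on 4–12% SDS-PAGE, blotted to PVDF. AR bands background-subtracted and normalized to loading control; degradation relative to DMSO, average of three independent experiments.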
row,SMILES,Activity [%]
1,N#Cc1ccc(O[C@H]2C[C@H](NC(=O)c3ccc(N4CCN(CC5CCN(c6ccc7c(c6)C(=O)N(C6CCC(=O)NC6=O)C7=O)CC5)CC4)cc3)C2)cc1Cl (some centres not stated),30
2,CC1(C)[C@H](NC(=O)c2ccc(N3CCC4(CCC(Nc5ccc6c(c5)C(=O)N(C5CCC(=O)NC5=O)C6=O)CC4)CC3)cc2)C(C)(C)[C@H]1Oc1ccc(C#N)c(Cl)c1 (some centres not stated),30
3,CC1(C)[C@H](NC(=O)c2ccc(N3CCN(CCNc4cccc5c4C(=O)N(C4CCC(=O)NC4=O)C5=O)CC3)cc2)C(C)(C)[C@H]1Oc1ccc(C#N)c(Cl)c1 (some centres not stated),23

# Next, values leading:
row,Activity [%],SMILES
1,92,CC1(C)[C@H](NC(=O)c2ccc(C(=O)N3CCN(CC4CN(c5ccc6c(c5)C(=O)N(C5CCC(=O)NC5=O)C6=O)C4)CC3)cc2)C(C)(C)[C@H]1Oc1ccc(C#N)c(Cl)c1 (some centres not stated)
2,15,CC1(C)[C@H](NC(=O)c2ccc(N3CCN(CC4CCN(c5ccc6c(c5)C(=O)N(C5CCC(=O)NC5=O)C6=O)CC4)CC3)cc2)C(C)(C)[C@H]1Oc1ccc(C#N)c(F)c1 (some centres not stated)
3,56,CC1(C)[C@H](NC(=O)c2ccc(N3CCN(CC4CC5(CCN(c6ccc7c(c6)C(=O)N(C6CCC(=O)NC6=O)C7=O)C5)C4)CC3)cc2)C(C)(C)[C@H]1Oc1ccc(C#N)c(Cl)c1 (some centres not stated)
4,48,CC1(C)[C@H](NC(=O)c2ccc(N3CCN(C4CCC5(CC4)CN(c4ccc6c(c4)C(=O)N(C4CCC(=O)NC4=O)C6=O)C5)CC3)cc2)C(C)(C)[C@H]1Oc1ccc(C#N)c(Cl)c1 (some centres not stated)
5,16,CC1(C)[C@H](NC(=O)c2ccc(N3CCC4(CC3)CC(Nc3ccc5c(c3)C(=O)N(C3CCC(=O)NC3=O)C5=O)C4)cc2)C(C)(C)[C@H]1Oc1ccc(C#N)c(Cl)c1 (some centres not stated)

# Biological target: T1, Protein cereblon/Androgen receptor
# Experiment: Protac activity at CRBN/AR in human VCAP cells assessed as induction of AR degradation at 1 uM by western blot analysis relative to control
# Assay type: cell-based
# Conditions: time 24.0 hrs
row,SMILES,Activity [%]
1,N#Cc1ccc(O[C@H]2C[C@H](NC(=O)c3ccc(N4CCN(CC5CCN(c6ccc7c(c6)C(=O)N(C6CCC(=O)NC6=O)C7=O)CC5)CC4)cc3)C2)cc1Cl (some centres not stated),39
2,CC1(C)[C@H](NC(=O)c2ccc(N3CCC4(CCC(Nc5ccc6c(c5)C(=O)N(C5CCC(=O)NC5=O)C6=O)CC4)CC3)cc2)C(C)(C)[C@H]1Oc1ccc(C#N)c(Cl)c1 (some centres not stated),57
3,CC1(C)[C@H](NC(=O)c2ccc(N3CCN(CCNc4cccc5c4C(=O)N(C4CCC(=O)NC4=O)C5=O)CC3)cc2)C(C)(C)[C@H]1Oc1ccc(C#N)c(Cl)c1 (some centres not stated),32

# Continued, values first:
row,Activity [%],SMILES
1,79,CC1(C)[C@H](NC(=O)c2ccc(C(=O)N3CCN(CC4CN(c5ccc6c(c5)C(=O)N(C5CCC(=O)NC5=O)C6=O)C4)CC3)cc2)C(C)(C)[C@H]1Oc1ccc(C#N)c(Cl)c1 (some centres not stated)
2,80,CC1(C)[C@H](NC(=O)c2ccc(N3CCN(CC4CCN(c5ccc6c(c5)C(=O)N(C5CCC(=O)NC5=O)C6=O)CC4)CC3)cc2)C(C)(C)[C@H]1Oc1ccc(C#N)c(F)c1 (some centres not stated)
3,51,CC1(C)[C@H](NC(=O)c2ccc(N3CCN(CC4CC5(CCN(c6ccc7c(c6)C(=O)N(C6CCC(=O)NC6=O)C7=O)C5)C4)CC3)cc2)C(C)(C)[C@H]1Oc1ccc(C#N)c(Cl)c1 (some centres not stated)
4,82,CC1(C)[C@H](NC(=O)c2ccc(N3CCN(C4CCC5(CC4)CN(c4ccc6c(c4)C(=O)N(C4CCC(=O)NC4=O)C6=O)C5)CC3)cc2)C(C)(C)[C@H]1Oc1ccc(C#N)c(Cl)c1 (some centres not stated)
5,88,CC1(C)[C@H](NC(=O)c2ccc(N3CCC4(CC3)CC(Nc3ccc5c(c3)C(=O)N(C3CCC(=O)NC3=O)C5=O)C4)cc2)C(C)(C)[C@H]1Oc1ccc(C#N)c(Cl)c1 (some centres not stated)
